Assays:
[1] = molecular target: T1, Adrenergic receptor alpha (Rattus norvegicus) (UniProt P15823+P23944+P43140+P22086+P19328+P22909); test: Ratio of maximum contraction of rat aorta elicited versus that elicited by noradrenaline (defined as intrinsic activity); assay type: functional, tissue-based
Summary of the method: (§1)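 Helical strips of rat aorta (1.5–2 cm × 3–4 mm) were held in Krebs-Henseleit at 37 °C, gassed with 95% O2/5% CO2, at 2 g resting tension, and equilibrated about 2 h. Cumulative contraction curves were recorded isometrically, first for norepinephrine, then after washout and 1 h rest for the test agonist. pD2 (−log ED50) was derived by the Ariens–Van Rossum method. Intrinsic activity is the compound's maximum response divided by the norepinephrine maximum.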

[2] = molecular target: T1, Adrenergic receptor alpha (Rattus norvegicus); test: Binding affinity to alpha adrenergic receptors in rat aorta; assay type: tissue-based; summary of the method: as §1
[3] = Intrinsic activity of the compound, which is expressed as the ratio of the maximum response to the maximum response to norepinephrine; assay type: functional; summary of the method: as §1

Row | Structure (SMILES) | Ratio [1] | pD2 [2] | Intrinsic [3]
1 | NCC(O)c1ccc(C2CCCCC2)c(O)c1 (stereo not drawn) | 0.7 | 4.86 | 
2 | NCC(O)c1ccc(O)c(Cl)c1 (stereo not drawn) | 1 | 5.85 | 
3 | COC(=O)c1cc(C(O)CN)ccc1O (stereo not drawn) | 0.9 | 4.85 | 
4 | NCC(O)c1ccc(O)c(C(=O)O)c1 (stereo not drawn) | 1 | 4.07 | 
5 | CC(C)c1ccc(C(O)CN)cc1O (stereo not drawn) | 0.7 | 5 | 
6 | NCC(O)c1ccc(Br)c(O)c1 (stereo not drawn) | 1 | 5.58 | 
7 | NCC(O)c1ccc(O)c(C2CCCCC2)c1 (stereo not drawn) | 1.1 | 6.73 | 
8 | NCC(O)c1cccc(O)c1 (stereo not drawn) | 1 | 8.21 | 
9 | Cc1ccc(C(O)CN)cc1O (stereo not drawn) |  | 5.66 | 1.3
10 | CC(C)c1cc(C(O)CN)ccc1O (stereo not drawn) | 1.2 | 6.53 | 
11 | NCC(O)c1ccc(I)c(O)c1 (stereo not drawn) | 0.9 | 4.99 | 
12 | NC[C@H](O)c1ccc(O)c(O)c1 | 1 | 8.8 | 
13 | NCC(O)c1ccc(Cl)c(O)c1 (stereo not drawn) | 1.1 | 6.35 | 
14 | COc1ccc(C(O)CN)cc1O (stereo not drawn) | 1 | 4.97 | 
15 | CCc1ccc(C(O)CN)cc1O (stereo not drawn) | 1.1 | 5.2 | 
16 | Cc1cc(C(O)CN)ccc1O (stereo not drawn) | 1 | 5.96 | 
17 | CCc1cc(C(O)CN)ccc1O (stereo not drawn) | 0.9 | 6.09 | 
18 | NCC(O)c1ccc(O)c(F)c1 (stereo not drawn) | 1 | 6.78 | 
19 | CS(=O)(=O)Nc1ccc(C(O)CN)cc1O (stereo not drawn) | 0.8 | 3.2 | 
20 | CS(=O)(=O)Nc1cc(C(O)CN)ccc1O (stereo not drawn) | 1.1 | 7.19 | 
21 | NCC(O)c1ccc(O)c(I)c1 (stereo not drawn) | 0.9 | 5.5 | 
22 | NCC(O)c1ccc(O)c(Br)c1 (stereo not drawn) | 1.1 | 5.57 | 
23 | NCC(O)c1ccc(O)cc1 (stereo not drawn) | 1.1 | 6.08 | 
24 | COc1cc(C(O)CN)ccc1O (stereo not drawn) | 1.1 | 6.23 | 

From ChEMBL document CHEMBL1121471, “Synthesis and structure-activity relationships among alpha-adrenergic receptor agonists of the phenylethanolamine type” (J Med Chem, 1980)
